In ChEMBL document CHEMBL1949585, “Design, synthesis and evaluation of telomerase inhibitory, hTERT repressing, and anti-proliferation activities of symmetrical 1,8-disubstituted amidoanthraquinones” (Eur J Med Chem, 2012):

Tests used:
[1] = system: Malme-3M; assay: Cytotoxicity against human MALME-3M cells assessed as cell growth at 10 uM relative to control; format: functional; settings: read-out: Activity
Procedure, shortened: (§1)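 Single-concentration screen in the NCI 60 human tumour cell line panel covering nine cancer types. Values are the mean growth percentage of compound-treated cells, with untreated control cells set as 100%.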

[2] = system: TK-10; assay: Cytotoxicity against human TK10 cells assessed as cell growth at 10 uM relative to control; format: functional; settings: read-out: Activity
Procedure, shortened: (§2)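 Run in the NCI 60-cell human tumour panel. Cells were exposed to 10 µM compound, and growth was given as a percentage of untreated control cells set to 100%.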

[3] = Cytotoxicity against human Hs 578T cells assessed as cell growth at 10 uM relative to control; format: functional; settings: read-out: Activity; procedure, shortened: as §1
[4] = system: K562; assay: Cytotoxicity against human K562 cells assessed as cell growth at 10 uM relative to control; format: functional; settings: read-out: Activity; procedure, shortened: as §1
[5] = Cytotoxicity against human H1299 cells assessed as cell growth at 1 uM after 48 hrs by MTT assay; format: functional; settings: NCI-H1299, 48 h, read-out: Activity
Procedure, shortened: (§3)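 H1299 non-small lung cancer cells were grown in RPMI 1640 with 10% FBS and penicillin/streptomycin at 37 °C in 5% CO2. About 2×10³ cells were seeded per well and held 24 h, then washed with PBS and given fresh medium. Compound, freshly dissolved in DMSO and diluted in complete medium, was added for 48 h. MTT was read at 550 nm after SDS/DMF lysis at 37 °C for 16 h. Values are from three experiments, untreated = 100%, ±SD.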

[6] = system: SNB-75; assay: Cytotoxicity against human SNB75 cells assessed as cell growth at 10 uM relative to control; format: functional; settings: read-out: Activity; procedure, shortened: as §2
[7] = system: SN12C; assay: Cytotoxicity against human SN12C cells assessed as cell growth at 10 uM relative to control; format: functional; settings: read-out: Activity; procedure, shortened: as §1
[8] = system: SF-268; assay: Cytotoxicity against human SF268 cells assessed as cell growth at 10 uM relative to control; format: functional; settings: read-out: Activity; procedure, shortened: as §1
[9] = Inhibition of human TERT expression in H1299 cells at 10 uM after 24 hrs by secreted alkaline phosphatase reporter gene assay relative to control; values are per cent of control; settings: NCI-H1299
[10] = system: MOLT-4; assay: Cytotoxicity against human MOLT4 cells assessed as cell growth at 10 uM relative to control; format: functional; settings: read-out: Activity; procedure, shortened: as §1
[11] = system: UACC-257; assay: Cytotoxicity against human UACC257 cells assessed as cell growth at 10 uM relative to control; format: functional; settings: read-out: Activity; procedure, shortened: as §2
[12] = system: LOX IMVI; assay: Cytotoxicity against human LOXIMVI cells assessed as cell growth at 10 uM relative to control; format: functional; settings: read-out: Activity; procedure, shortened: as §1
[13] = system: UO-31; assay: Cytotoxicity against human UO31 cells assessed as cell growth at 10 uM relative to control; format: functional; settings: read-out: Activity; procedure, shortened: as §2
[14] = Inhibition of human TERT expression in H1299 cells at 100 uM after 24 hrs by secreted alkaline phosphatase reporter gene assay relative to control; values are per cent of control; settings: NCI-H1299
[15] = system: NCI/ADR-RES; assay: Cytotoxicity against human NCI/ADR-RES cells assessed as cell growth at 10 uM relative to control; format: functional; settings: read-out: Activity; procedure, shortened: as §1
[16] = system: NCI-H226; assay: Cytotoxicity against human NCI-H226 cells assessed as cell growth at 10 uM relative to control; format: functional; settings: read-out: Activity; procedure, shortened: as §1
[17] = system: SK-MEL-5; assay: Cytotoxicity against human SK-MEL-5 cells assessed as cell growth at 10 uM relative to control; format: functional; settings: read-out: Activity; procedure, shortened: as §1
[18] = system: UACC-62; assay: Cytotoxicity against human UACC62 cells assessed as cell growth at 10 uM relative to control; format: functional; settings: read-out: Activity; procedure, shortened: as §2
[19] = system: MCF7; assay: Cytotoxicity against human MCF7 cells assessed as cell growth at 10 uM relative to control; format: functional; settings: read-out: Activity; procedure, shortened: as §1
[20] = system: HCC 2998; assay: Cytotoxicity against human HCC2998 cells assessed as cell growth at 10 uM relative to control; format: functional; settings: read-out: Activity; procedure, shortened: as §1
[21] = system: KM12; assay: Cytotoxicity against human KM12 cells assessed as cell growth at 10 uM relative to control; format: functional; settings: read-out: Activity; procedure, shortened: as §1
[22] = system: MDA-MB-231; assay: Cytotoxicity against human MDA-MB-231 cells assessed as cell growth at 10 uM relative to control; format: functional; settings: read-out: Activity; procedure, shortened: as §1
[23] = system: OVCAR-5; assay: Cytotoxicity against human OVCAR5 cells assessed as cell growth at 10 uM relative to control; format: functional; settings: read-out: Activity; procedure, shortened: as §1
[24] = system: ACHN; assay: Cytotoxicity against human ACHN cells assessed as cell growth at 10 uM relative to control; format: functional; settings: read-out: Activity; procedure, shortened: as §1
[25] = system: SNB-19; assay: Cytotoxicity against human SNB19 cells assessed as cell growth at 10 uM relative to control; format: functional; settings: read-out: Activity; procedure, shortened: as §2
[26] = system: EKVX; assay: Cytotoxicity against human EKVX cells assessed as cell growth at 10 uM relative to control; format: functional; settings: read-out: Activity; procedure, shortened: as §1
[27] = system: NCI-H460; assay: Cytotoxicity against human NCI-H460 cells assessed as cell growth at 10 uM relative to control; format: functional; settings: read-out: Activity; procedure, shortened: as §1
[28] = system: HCT-15; assay: Cytotoxicity against human HCT15 cells assessed as cell growth at 10 uM relative to control; format: functional; settings: read-out: Activity; procedure, shortened: as §1
[29] = system: MDA-MB-435; assay: Cytotoxicity against human MDA-MB-435 cells assessed as cell growth at 10 uM relative to control; format: functional; settings: read-out: Activity; procedure, shortened: as §1
[30] = system: PC-3; assay: Cytotoxicity against human PC3 cells assessed as cell growth at 10 uM relative to control; format: functional; settings: read-out: Activity; procedure, shortened: as §1
[31] = system: T47D; assay: Cytotoxicity against human T47D cells assessed as cell growth at 10 uM relative to control; format: functional; settings: read-out: Activity; procedure, shortened: as §2
[32] = system: SK-OV-3; assay: Cytotoxicity against human SKOV3 cells assessed as cell growth at 10 uM relative to control; format: functional; settings: read-out: Activity; procedure, shortened: as §1
[33] = system: BT-549; assay: Cytotoxicity against human BT549 cells assessed as cell growth at 10 uM relative to control; format: functional; settings: read-out: Activity; procedure, shortened: as §1
[34] = system: HOP-92; assay: Cytotoxicity against human HOP92 cells assessed as cell growth at 10 uM relative to control; format: functional; settings: read-out: Activity; procedure, shortened: as §1
[35] = system: CCRF-CEM; assay: Cytotoxicity against human CCRF-CEM cells assessed as cell growth at 10 uM relative to control; format: functional; settings: read-out: Activity; procedure, shortened: as §1
[36] = system: NCI-H322M; assay: Cytotoxicity against human NCI-H322M cells assessed as cell growth at 10 uM relative to control; format: functional; settings: read-out: Activity; procedure, shortened: as §1
[37] = Cytotoxicity against human H1299 cells assessed as cell growth at 10 uM after 48 hrs by MTT assay; format: functional; settings: NCI-H1299, 48 h, read-out: Activity; procedure, shortened: as §3
[38] = Inhibition of human TERT expression in H1299 cells at 1 uM after 24 hrs by secreted alkaline phosphatase reporter gene assay relative to control; values are per cent of control; settings: NCI-H1299
[39] = system: DU-145; assay: Cytotoxicity against human DU145 cells assessed as cell growth at 10 uM relative to control; format: functional; settings: read-out: Activity; procedure, shortened: as §1
[40] = Cytotoxicity against human H1299 cells assessed as cell growth at 100 uM after 48 hrs by MTT assay; format: functional; settings: NCI-H1299, 48 h, read-out: Activity; procedure, shortened: as §3
[41] = system: A549; assay: Cytotoxicity against human A549 cells assessed as cell growth at 10 uM relative to control; format: functional; settings: read-out: Activity; procedure, shortened: as §1
[42] = system: A498; assay: Cytotoxicity against human A498 cells assessed as cell growth at 10 uM relative to control; format: functional; settings: read-out: Activity; procedure, shortened: as §1
[43] = system: HL-60(TB); assay: Cytotoxicity against human HL-60(TB) cells assessed as cell growth at 10 uM relative to control; format: functional; settings: read-out: Activity
Procedure, shortened: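 Tested in the NCI 60 human tumour cell line panel, covering nine cancer cell types, at a single concentration. The value is the mean growth percentage of treated cells, with untreated control cells taken as 100%.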

SMILES: COC(=O)CNCC(=O)Nc1cccc2c1C(=O)c1c(NC(=O)CNCC(=O)OC)cccc1C2=O
- growth at 10 µM [1]: 102%
- growth at 10 µM [2]: 84.9%
- growth at 10 µM [3]: 104%
- growth at 10 µM [4]: 97.1%
- growth at 1 µM [5]: 84%
- growth at 10 µM [6]: 89.9%
- growth at 10 µM [7]: 90.4%
- growth at 10 µM [8]: 100%
- level, % of control [9]: 93%
- growth at 10 µM [10]: 83.8%
- growth at 10 µM [11]: 92.4%
- growth at 10 µM [12]: 88.2%
- growth at 10 µM [13]: 88.9%
- level, % of control [14]: 12%
- growth at 10 µM [15]: 92.9%
- growth at 10 µM [16]: 84.6%
- growth at 10 µM [17]: 94.3%
- growth at 10 µM [18]: 90.3%
- growth at 10 µM [19]: 89.5%
- growth at 10 µM [20]: 106%
- growth at 10 µM [21]: 107%
- growth at 10 µM [22]: 90.2%
- growth at 10 µM [23]: 106%
- growth at 10 µM [24]: 90.7%
- growth at 10 µM [25]: 95.3%
- growth at 10 µM [26]: 104%
- growth at 10 µM [27]: 95.1%
- growth at 10 µM [28]: 94.3%
- growth at 10 µM [29]: 102%
- growth at 10 µM [30]: 76.6%
- growth at 10 µM [31]: 83.8%
- growth at 10 µM [32]: 104%
- growth at 10 µM [33]: 99.9%
- growth at 10 µM [34]: 75.8%
- growth at 10 µM [35]: 64.4%
- growth at 10 µM [36]: 94.5%
- growth at 10 µM [37]: 86%
- level, % of control [38]: 111%
- growth at 10 µM [39]: 107%
- growth at 100 µM [40]: 68%
- growth at 10 µM [41]: 94.3%
- growth at 10 µM [42]: 85.2%
- growth at 10 µM [43]: 107%

SMILES: CCN(CC)CC(=O)Nc1cccc2c1C(=O)c1c(NC(=O)CN(CC)CC)cccc1C2=O
- growth at 10 µM [1]: 112%
- growth at 10 µM [2]: 105%
- growth at 10 µM [3]: 111%
- growth at 10 µM [4]: 106%
- growth at 1 µM [5]: 86%
- growth at 10 µM [6]: 81.7%
- growth at 10 µM [7]: 92.1%
- growth at 10 µM [8]: 138%
- level, % of control [9]: 84%
- growth at 10 µM [10]: 91.2%
- growth at 10 µM [11]: 105%
- growth at 10 µM [12]: 89.3%
- growth at 10 µM [13]: 87.3%
- level, % of control [14]: 42%
- growth at 10 µM [15]: 101%
- growth at 10 µM [16]: 85.5%
- growth at 10 µM [17]: 101%
- growth at 10 µM [18]: 93.5%
- growth at 10 µM [19]: 88.7%
- growth at 10 µM [20]: 103%
- growth at 10 µM [21]: 119%
- growth at 10 µM [22]: 91.2%
- growth at 10 µM [23]: 101%
- growth at 10 µM [24]: 91.9%
- growth at 10 µM [25]: 94.1%
- growth at 10 µM [26]: 104%
- growth at 10 µM [27]: 97.2%
- growth at 10 µM [28]: 93.4%
- growth at 10 µM [29]: 103%
- growth at 10 µM [30]: 89.1%
- growth at 10 µM [31]: 84.8%
- growth at 10 µM [32]: 103%
- growth at 10 µM [33]: 97.4%
- growth at 10 µM [34]: 93.5%
- growth at 10 µM [35]: 84.6%
- growth at 10 µM [36]: 93.8%
- growth at 10 µM [37]: 78%
- level, % of control [38]: 86%
- growth at 10 µM [39]: 137%
- growth at 100 µM [40]: 50%
- growth at 10 µM [41]: 91.7%
- growth at 10 µM [42]: 93.3%
- growth at 10 µM [43]: 94.7%
